Results from ChEMBL document CHEMBL4184229, “Synthesis, biological evaluation and docking study of a new series of di-substituted benzoxazole derivatives as selective COX-2 inhibitors and anti-inflammatory agents” (Bioorg Med Chem, 2018).

Legend:
[1] = target: T1, Prostaglandin G/H synthase 1 (Ovis aries, UniProt P05979); experiment: Inhibition of ovine COX1 assessed as reduction in Prostaglandin production by enzyme immunoassay
T1 sequence (P05979 whole entry): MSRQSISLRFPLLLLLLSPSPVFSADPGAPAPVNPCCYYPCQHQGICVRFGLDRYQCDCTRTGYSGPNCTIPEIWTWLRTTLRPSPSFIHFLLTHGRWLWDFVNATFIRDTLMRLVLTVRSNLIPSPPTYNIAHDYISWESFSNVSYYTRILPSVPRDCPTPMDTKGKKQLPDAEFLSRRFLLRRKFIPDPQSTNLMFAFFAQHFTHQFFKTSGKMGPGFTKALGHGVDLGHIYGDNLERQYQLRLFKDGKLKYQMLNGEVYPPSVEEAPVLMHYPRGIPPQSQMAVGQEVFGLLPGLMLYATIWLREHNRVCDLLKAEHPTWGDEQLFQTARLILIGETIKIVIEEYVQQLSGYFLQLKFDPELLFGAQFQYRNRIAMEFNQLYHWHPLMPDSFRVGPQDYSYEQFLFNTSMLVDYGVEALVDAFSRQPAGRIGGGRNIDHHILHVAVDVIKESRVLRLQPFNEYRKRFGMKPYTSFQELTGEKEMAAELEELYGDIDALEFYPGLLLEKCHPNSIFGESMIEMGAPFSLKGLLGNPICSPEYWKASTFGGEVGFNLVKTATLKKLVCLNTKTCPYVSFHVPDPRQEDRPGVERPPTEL
Procedure, shortened: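 Enzyme immunoassay kit with ovine COX-1 (human recombinant COX-2 also supplied). Colour intensity read spectrophotometrically; signal is proportional to PG tracer bound to the well and inversely proportional to free PG in the well. Inhibition calculated against control incubations. IC50 taken from the log concentration vs % inhibition curve.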

Rattus norvegicus [2] = experiment: Anti-inflammatory activity against carrageenan-induced Wistar albino rat paw edema model assessed as inhibition of paw edema at 20 mg/kg, po pretreated for 30 mins followed by carrageenan-challenge measured at 1 hr interval for 3 hrs by plethysmographic method relative to control; format: functional
Procedure, shortened: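 Wistar albino rats housed at 25-28 °C, 50–65% relative humidity, 12 h light/dark cycle; five per group. Oral dosing; control group given an equivalent volume of normal saline. Half an hour later, 0.1 ml of 1.0% w/v carrageenan in 0.9% saline injected into the sub-plantar tissue of the hind paw. […] Values taken at 3 h as mean ± SEM; Tukey's test versus control.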

Rattus norvegicus [3] = experiment: Anti-inflammatory activity against carrageenan-induced Wistar albino rat paw edema model assessed as paw edema volume at 20 mg/kg, po pretreated for 30 mins followed by carrageenan-challenge measured after 3 hrs by plethysmographic method (reference value: 1.14 ml); format: functional
Rattus norvegicus [4] = experiment: Anti-inflammatory activity against carrageenan-induced Wistar albino rat paw edema model assessed as paw edema volume at 20 mg/kg, po pretreated for 30 mins followed by carrageenan-challenge measured immediately by plethysmographic method (reference value: 0.7 ml); format: functional
Rattus norvegicus [5] = experiment: Ulcerogenicity in Wistar albino rat assessed as severity index at 60 mg/kg, po measured after 6 hrs; format: toxicity, organism-based; settings: in vivo

SMILES	IC50 [1] [µM]	inhibition in vivo at 20 mg/kg (Rattus norvegicus [2]) [%]	Activity (Rattus norvegicus [3]) [mL]	Activity (Rattus norvegicus [4]) [mL]	UI (Rattus norvegicus [5])
COc1ccc(C(=O)Nc2ccc3oc(-c4ccc(OC)c(OC)c4)nc3c2)cc1	16.3				
COc1ccc(-c2nc3cc(NC(=O)c4ccccc4C)ccc3o2)cc1OC	9.21				
COc1ccc(-c2nc3cc(NC(=O)c4ccccc4)ccc3o2)cc1OC	6.2				
COc1ccc(-c2nc3cc(NC(=O)c4cccc(C)c4)ccc3o2)cc1OC	5.21				
COc1cc(OC)cc(C(=O)Nc2ccc3oc(-c4ccc(OC)c(OC)c4)nc3c2)c1	6.02	68.2	0.81	0.67	2.1
COc1ccc(-c2nc3cc(NC(=O)c4ccc(C)cc4)ccc3o2)cc1OC	7.84				
CC(C)Cc1ccc(C(C)C(=O)O)cc1 (configuration not stated) [IBUPROFEN]		65.9			2.2
COc1ccc(-c2nc3cc(NC(=O)c4ccc(O)cc4)ccc3o2)cc1OC	58.2				
COc1ccc(C(=O)Nc2ccc3oc(-c4ccc(OC)c(OC)c4)nc3c2)cc1OC	8.2				

The next lines start with results.

IC50 [1] [µM]	SMILES	inhibition in vivo at 20 mg/kg (Rattus norvegicus [2]) [%]	Activity (Rattus norvegicus [3]) [mL]	Activity (Rattus norvegicus [4]) [mL]	UI (Rattus norvegicus [5])
10.2	COc1ccc(-c2nc3cc(NC(=O)c4cc([N+](=O)[O-])ccc4Cl)ccc3o2)cc1OC				
3.23	COc1ccc(-c2nc3cc(NC(=O)c4ccc([N+](=O)[O-])cc4)ccc3o2)cc1OC	79.5	0.8	0.71	1.8
1.02	COc1ccc(-c2nc3cc(NC(=O)c4ccccc4Cl)ccc3o2)cc1OC	84.1	0.74	0.66	0.8
8.82	COc1ccc(-c2nc3cc(NC(=O)c4cccc(Cl)c4)ccc3o2)cc1OC				
5.15	COc1ccc(-c2nc3cc(NC(=O)c4ccc([N+](=O)[O-])cc4Cl)ccc3o2)cc1OC	72.7	0.77	0.71	1
5.52	COc1ccc(-c2nc3cc(NC(=O)c4cccc([N+](=O)[O-])c4)ccc3o2)cc1OC	54.5	0.77	0.57	
7.32	COc1ccc(-c2nc3cc(NC(=O)c4ccc(Cl)cc4)ccc3o2)cc1OC				
10.1	COc1ccc(-c2nc3cc(NC(=O)c4ccccc4Br)ccc3o2)cc1OC				
